“And” between values parts separate entries of the source, which are not always exact repeats. Identical values can stand only once. Like-named read-outs stand apart in the source and are kept apart here.
Key:
T-Cav3.2-channel = T-Cav3.2-channel (Mus musculus, UniProt O88427); experiment: Whole-cell patch clamp inhibition of T-Cav3.2 channel in mouse DRG neurons; format: cell-based
Summary of the method: (§1)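 Lumbar DRG neurons from 1–6 month-old C57 mice, digested in HBSS with 1 mg/mL collagenase and 0.5 mg/mL trypsin (35°C, 45–50 min). Neurons triturated, plated on poly-L-ornithine coverslips and kept in modified Krebs solution at 21°C. Whole-cell voltage clamp at room temperature. Compound applied by rapid local solution exchange; currents normalized to control to give % inhibition; sigmoidal dose-response fits.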

Na-channel = experiment: Whole-cell patch clamp inhibition of Na-channel in mouse DRG neurons; format: cell-based; conditions: for IC50: read-out: IC50, Na- channel in DRG neurons
Summary of the method: as §1

K-channel = experiment: Whole-cell patch clamp inhibition of K-channel; format: cell-based; conditions: mouse DRG neurons
Summary of the method: as §1

PTZ-induced seizures = experiment: Pentylenetetrazole; format: in vivo, mouse; conditions: 30 mg/Kg; for Inhibition ratio (%) of fatality in PTZ-model of mice: 20-min observation period, 100 minus death ratio; for Latency to fatality (minutes) in PTZ model of mice: first 20 minutes of testing
Summary of the method: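 Mice received pentylenetetrazol at 40 mg/kg by intraperitoneal injection; test compound groups were compared with vehicle (2% DMSO in 0.5% hydroxypropyl cellulose), […]. Deaths were recorded within a 20-min cutoff. Inhibition ratio was 100 minus the % of mice that died. Latency to fatality was recorded per mouse as mean ± SEM. Experimenters were blinded.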

[1] = target: Cav3.2 channels expressed in HEK-293 cells (Homo sapiens, UniProt O95180); experiment: Whole-cell patch clamp inhibition of Cav3.2 channels expressed in HEK293 cells; format: cell-based
Summary of the method: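 Tetracycline-inducible HEK293 line, G418-selected, reseeded on poly-D-lysine coverslips; Cav3.2 induced after 24 h with 1 µg/mL tetracycline. Whole-cell voltage clamp at room temperature. External solution: choline-Cl/TEA-Cl with 2 mM CaCl2. Internal solution: CsCl/EGTA. Holding potential -100 mV, then 100 ms depolarizing steps of 10 mV at 10 s intervals. Compound applied by rapid solution exchange; currents normalized to control; sigmoidal dose-response fits.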

T-type calcium channels = conditions: read-out: IC50, T-type calcium channels; cited from earlier work
L-type calcium channels = conditions: read-out: IC50, L-type calcium channels; cited from earlier work
[2] = tested on: pentylenetetrazole-induced seizures; conditions: 30 mg/Kg; cited from earlier work
[3] = DRG neuron, read-out: Inhibition (%) of T-Cav3.2- channel in DRG neurons

Sequence of T-Cav3.2-channel (O88427 whole entry): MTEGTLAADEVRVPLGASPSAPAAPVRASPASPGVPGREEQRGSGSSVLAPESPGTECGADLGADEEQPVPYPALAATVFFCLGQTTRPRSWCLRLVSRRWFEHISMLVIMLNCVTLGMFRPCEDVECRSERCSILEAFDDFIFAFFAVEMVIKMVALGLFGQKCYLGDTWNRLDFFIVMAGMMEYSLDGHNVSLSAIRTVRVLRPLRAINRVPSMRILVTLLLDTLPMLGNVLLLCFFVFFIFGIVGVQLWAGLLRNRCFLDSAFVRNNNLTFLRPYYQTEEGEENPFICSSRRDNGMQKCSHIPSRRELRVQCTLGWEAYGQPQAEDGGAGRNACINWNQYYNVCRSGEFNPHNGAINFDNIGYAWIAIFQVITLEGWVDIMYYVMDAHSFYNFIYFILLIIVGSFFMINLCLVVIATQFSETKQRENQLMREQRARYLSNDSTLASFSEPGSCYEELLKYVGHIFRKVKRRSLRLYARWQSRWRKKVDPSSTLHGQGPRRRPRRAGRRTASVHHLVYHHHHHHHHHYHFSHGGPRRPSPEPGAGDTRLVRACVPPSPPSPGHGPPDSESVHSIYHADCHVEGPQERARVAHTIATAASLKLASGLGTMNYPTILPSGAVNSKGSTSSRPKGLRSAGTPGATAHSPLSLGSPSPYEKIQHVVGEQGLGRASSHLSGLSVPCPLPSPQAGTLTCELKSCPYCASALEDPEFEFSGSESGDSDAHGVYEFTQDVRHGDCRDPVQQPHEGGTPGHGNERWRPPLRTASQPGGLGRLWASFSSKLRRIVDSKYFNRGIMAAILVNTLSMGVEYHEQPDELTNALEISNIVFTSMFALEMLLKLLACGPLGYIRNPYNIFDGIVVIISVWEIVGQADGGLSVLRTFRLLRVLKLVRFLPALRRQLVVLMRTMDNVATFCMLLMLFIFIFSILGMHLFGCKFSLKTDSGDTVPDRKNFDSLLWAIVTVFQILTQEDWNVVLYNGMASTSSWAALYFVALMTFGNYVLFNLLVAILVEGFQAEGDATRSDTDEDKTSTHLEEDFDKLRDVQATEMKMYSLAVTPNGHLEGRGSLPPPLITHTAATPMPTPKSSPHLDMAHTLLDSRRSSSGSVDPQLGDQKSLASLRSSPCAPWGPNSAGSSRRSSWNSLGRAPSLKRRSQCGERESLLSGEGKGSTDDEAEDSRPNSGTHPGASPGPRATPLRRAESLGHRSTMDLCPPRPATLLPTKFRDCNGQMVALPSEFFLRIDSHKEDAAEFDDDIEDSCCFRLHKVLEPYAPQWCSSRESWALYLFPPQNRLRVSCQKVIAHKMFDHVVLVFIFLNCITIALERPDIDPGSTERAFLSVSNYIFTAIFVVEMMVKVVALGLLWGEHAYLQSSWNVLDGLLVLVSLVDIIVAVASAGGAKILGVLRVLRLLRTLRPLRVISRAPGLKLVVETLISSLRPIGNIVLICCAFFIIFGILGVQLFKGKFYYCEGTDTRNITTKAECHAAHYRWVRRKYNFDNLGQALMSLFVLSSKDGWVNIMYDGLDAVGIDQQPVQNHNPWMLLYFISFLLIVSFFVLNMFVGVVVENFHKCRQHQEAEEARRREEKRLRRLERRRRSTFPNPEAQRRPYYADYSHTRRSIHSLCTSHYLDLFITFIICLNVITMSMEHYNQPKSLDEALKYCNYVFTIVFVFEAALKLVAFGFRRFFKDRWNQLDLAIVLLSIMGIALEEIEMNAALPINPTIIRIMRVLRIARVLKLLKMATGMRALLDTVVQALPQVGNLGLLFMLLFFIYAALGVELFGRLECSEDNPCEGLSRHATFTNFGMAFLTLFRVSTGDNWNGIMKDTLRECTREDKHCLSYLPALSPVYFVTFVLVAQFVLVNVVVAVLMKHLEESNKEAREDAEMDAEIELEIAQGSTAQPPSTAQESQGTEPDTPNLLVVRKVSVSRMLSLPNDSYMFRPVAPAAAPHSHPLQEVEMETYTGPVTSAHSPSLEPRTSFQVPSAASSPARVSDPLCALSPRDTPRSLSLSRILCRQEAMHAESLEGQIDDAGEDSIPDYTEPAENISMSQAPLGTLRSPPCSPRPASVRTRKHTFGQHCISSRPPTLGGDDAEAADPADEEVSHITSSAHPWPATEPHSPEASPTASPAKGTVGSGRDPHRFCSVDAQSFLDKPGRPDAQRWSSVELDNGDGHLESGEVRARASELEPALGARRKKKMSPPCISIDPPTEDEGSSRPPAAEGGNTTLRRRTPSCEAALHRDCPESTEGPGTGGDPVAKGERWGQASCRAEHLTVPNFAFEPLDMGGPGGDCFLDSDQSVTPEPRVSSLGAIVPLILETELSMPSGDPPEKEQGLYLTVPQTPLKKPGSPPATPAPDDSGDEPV
Sequence of Cav3.2 channels expressed in HEK-293 cells (O95180 whole entry): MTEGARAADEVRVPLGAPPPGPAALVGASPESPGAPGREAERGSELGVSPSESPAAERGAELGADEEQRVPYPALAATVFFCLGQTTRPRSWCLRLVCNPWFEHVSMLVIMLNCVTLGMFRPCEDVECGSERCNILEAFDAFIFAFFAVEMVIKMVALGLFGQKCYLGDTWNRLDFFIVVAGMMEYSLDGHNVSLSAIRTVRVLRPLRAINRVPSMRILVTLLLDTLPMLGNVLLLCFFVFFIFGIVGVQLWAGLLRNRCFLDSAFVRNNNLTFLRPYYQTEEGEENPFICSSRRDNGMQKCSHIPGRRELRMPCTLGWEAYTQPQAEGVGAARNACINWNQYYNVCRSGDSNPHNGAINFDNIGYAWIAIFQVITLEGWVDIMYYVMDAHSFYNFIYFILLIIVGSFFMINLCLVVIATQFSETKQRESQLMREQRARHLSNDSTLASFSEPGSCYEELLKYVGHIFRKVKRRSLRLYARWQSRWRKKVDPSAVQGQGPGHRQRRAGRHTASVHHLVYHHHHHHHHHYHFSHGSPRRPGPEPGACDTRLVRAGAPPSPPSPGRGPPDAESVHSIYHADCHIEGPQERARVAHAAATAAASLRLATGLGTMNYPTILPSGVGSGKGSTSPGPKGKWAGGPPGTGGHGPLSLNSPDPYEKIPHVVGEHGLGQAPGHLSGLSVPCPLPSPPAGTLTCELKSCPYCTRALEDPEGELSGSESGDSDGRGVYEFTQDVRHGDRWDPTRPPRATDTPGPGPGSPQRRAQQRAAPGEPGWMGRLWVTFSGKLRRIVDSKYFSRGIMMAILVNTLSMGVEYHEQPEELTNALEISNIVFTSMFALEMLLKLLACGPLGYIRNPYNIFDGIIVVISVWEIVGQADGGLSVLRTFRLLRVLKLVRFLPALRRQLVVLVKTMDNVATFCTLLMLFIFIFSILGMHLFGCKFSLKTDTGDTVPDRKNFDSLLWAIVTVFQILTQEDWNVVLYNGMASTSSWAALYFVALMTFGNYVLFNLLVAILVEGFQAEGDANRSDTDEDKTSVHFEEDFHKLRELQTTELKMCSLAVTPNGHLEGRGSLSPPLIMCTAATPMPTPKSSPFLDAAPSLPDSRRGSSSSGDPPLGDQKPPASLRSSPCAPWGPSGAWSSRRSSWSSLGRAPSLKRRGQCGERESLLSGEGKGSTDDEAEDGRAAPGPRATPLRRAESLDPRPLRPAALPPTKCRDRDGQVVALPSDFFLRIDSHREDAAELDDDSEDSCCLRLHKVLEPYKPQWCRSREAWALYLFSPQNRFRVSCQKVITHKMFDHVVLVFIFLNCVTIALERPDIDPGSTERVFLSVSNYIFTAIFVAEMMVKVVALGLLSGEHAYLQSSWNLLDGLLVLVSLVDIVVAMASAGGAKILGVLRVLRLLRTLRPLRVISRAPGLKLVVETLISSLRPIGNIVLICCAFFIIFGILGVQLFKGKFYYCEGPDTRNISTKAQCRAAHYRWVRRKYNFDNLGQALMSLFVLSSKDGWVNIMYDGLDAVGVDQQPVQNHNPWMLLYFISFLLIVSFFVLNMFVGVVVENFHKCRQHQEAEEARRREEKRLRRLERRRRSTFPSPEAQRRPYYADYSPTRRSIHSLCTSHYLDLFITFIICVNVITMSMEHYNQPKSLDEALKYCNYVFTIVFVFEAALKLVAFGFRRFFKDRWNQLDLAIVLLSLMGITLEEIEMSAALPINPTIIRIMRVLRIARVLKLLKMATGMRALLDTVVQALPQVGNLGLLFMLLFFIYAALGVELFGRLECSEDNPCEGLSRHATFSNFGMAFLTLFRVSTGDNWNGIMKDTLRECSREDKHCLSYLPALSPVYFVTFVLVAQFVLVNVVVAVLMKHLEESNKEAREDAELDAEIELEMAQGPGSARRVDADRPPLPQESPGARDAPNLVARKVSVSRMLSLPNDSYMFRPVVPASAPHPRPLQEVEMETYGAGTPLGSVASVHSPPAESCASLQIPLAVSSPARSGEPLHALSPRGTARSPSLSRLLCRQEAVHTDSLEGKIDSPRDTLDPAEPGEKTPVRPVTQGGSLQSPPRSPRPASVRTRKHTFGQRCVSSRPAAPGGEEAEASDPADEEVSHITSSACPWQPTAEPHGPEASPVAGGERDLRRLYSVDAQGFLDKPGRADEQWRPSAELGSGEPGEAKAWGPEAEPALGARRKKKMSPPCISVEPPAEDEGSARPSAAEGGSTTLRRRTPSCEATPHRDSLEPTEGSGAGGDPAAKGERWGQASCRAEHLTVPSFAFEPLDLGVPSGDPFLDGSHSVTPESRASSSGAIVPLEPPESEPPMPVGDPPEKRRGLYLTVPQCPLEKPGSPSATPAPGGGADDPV

SMILES	inhibition at 1 µM (T-Cav3.2-channel; [3])	Inhibition ratio (%) of fatality in PTZ-model of mice (PTZ-induced seizures)	Latency to fatality (minutes) in PTZ model of mice (PTZ-induced seizures)	Inhibition (%) of Na- channel in DRG neurons (Na-channel; 1 µM)	Inhibition (%) of K-channel in DRG neurons, IA (rapid inactivating potassium current) (K-channel; 1 µM, IA)	Inhibition (%) of K-channel in DRG neurons, IKd (delayed rectifier potassium current) (K-channel; 1 µM, IKd)	also measured
O=C(CCc1cccc(Cl)c1)Nc1nnc(-c2ccc(Cl)s2)o1 [Compound 7, 3-(3-Chlorophenyl)-N-(5-(5-chlorothiophen-2-yl)-1,3,4-oxadiazol-2-yl)propanamide]	20.4 ± 1.9%	30% and 28.6 (n=7) %	13.6±1.8 (n=7) minutes	–	–	–	Inhibition (%) of Na- channel in DRG neurons (Na-channel; 3.3 µM): 82.2 (3.3 μM) (n=1) %; Inhibition (%) of K-channel in DRG neurons, IA (rapid inactivating potassium current) (K-channel; 3.3 µM, IA): −26.0%; Inhibition (%) of K-channel in DRG neurons, IKd (delayed rectifier potassium current) (K-channel; 3.3 µM, IKd): −15.6%
N#CC1CCN(CC(=O)Nc2nnc(-c3ccccc3)o2)CC1 [Compound 14, 2-(4-Cyanopiperidin-1-yl)-N-(5-phenyl-1,3,4-oxadiazol-2-yl)acetamide]	69.6 ± 6.2%	14 (n=7) %	11.8±2.5 (n=7) minutes	−4.7 (n=1) %	12.9%	30.0%	–
c1ccc(-c2nnc(N3CCCCC3)o2)cc1 [Compound 12, 1-(5-Phenyl-1,3,4-oxadiazol-2-yl)piperidine]	44.2 ± 5.6%	–	–	25.7±6.3%	21.9±8.6%	31.6±5.5%	inhibition at 1 µM ([1]; HEK293, read-out: Inhibition (%) of T-Cav3.2- channel in HEK293 cells): 64.6%; IC50 (Na-channel): 2.1 µM; IC50 (K-channel; read-out: IC50, K-channel IA in DRG neurons, IA): 19.6 µM; IC50 (K-channel; read-out: IC50, K-channel IKd in DRG neurons, IKd): 2.6 µM
COCC(=O)O[C@]1(CCN(C)CCCc2nc3ccccc3[nH]2)CCc2cc(F)ccc2[C@@H]1C(C)C [Mibefradril]	–	–	–	–	–	–	IC50 (T-type calcium channels): 0.1 µM; IC50 (L-type calcium channels): 3 µM
O=C1c2cc(Cl)c(Cl)cc2C(=O)N1c1nnc(-c2ccc(Cl)s2)o1 [Compound 6, 5,6-Dichloro-2-(5-(5-chlorothiophen-2-yl)-1,3,4-oxadiazol-2-yl)isoindoline-1,3-dione]	–	0% and 0 (n=8) %	1.9±0.3 (n=8) minutes	–	–	–	inhibition at 3.3 µM (T-Cav3.2-channel; [3]): 9.8%; Inhibition (%) of Na- channel in DRG neurons (Na-channel; 3.3 µM): 100 (3.3 µM) (n=1) %; Inhibition (%) of K-channel in DRG neurons, IA (rapid inactivating potassium current) (K-channel; 3.3 µM, IA): −11.6%; Inhibition (%) of K-channel in DRG neurons, IKd (delayed rectifier potassium current) (K-channel; 3.3 µM, IKd): −17.8%
O=C(CN1CCC(C(=O)Nc2nnc(-c3ccc(Cl)s3)o2)CC1)Nc1ccccc1 [Compound 9, 1-((Phenylcarbamoyl)methyl)-N-(5-(5-chlorothiophen-2-yl)-1,3,4-oxadiazol-2-yl)piperidine-4-carboxamide]	79.5%	–	–	–	–	–	–
O=C(CN1CCCCC1)Nc1nnc(-c2ccccc2)o1 [Compound 13, N-(5-Phenyl-1,3,4-oxadiazol-2-yl)-2-(piperidin-1-yl)acetamide]	55.4 ± 28.7%	0 (n=7) %	3.7±1.8 (n=7) minutes	−2.7 (n=1) %	19.9%	36.5%	–
O=C(CCc1cccc(Cl)c1)Nc1nnc(-c2ccccc2)o1 [Compound 10, 3-(3-Chlorophenyl)-N-(5-phenyl-1,3,4-oxadiazol-2-yl)propanamide]	5%	–	–	–	–	–	–
O=C(Nc1nnc(-c2ccccc2)o1)c1ccc(Cl)s1 [Compound 11, 5-Chloro-N-(5-phenyl-1,3,4-oxadiazol-2-yl)thiophene-2-carboxamide]	50 ± 9.7%	72.1% and 72.7 (n=11) %	15.3±2.4 (n=11) minutes	16.5±8.9 (n=7) %	18.9±11.8%	24.1±14.6%	IC50 (T-Cav3.2-channel): 0.93 µM
O=C(Nc1nnc(-c2ccccc2F)o1)c1ccc(Cl)s1 [Compound 15, 5-Chloro-N-(5-(2-fluorophenyl)-1,3,4-oxadiazol-2-yl)thiophene-2-carboxamide]	60.9%	–	–	–	–	–	–
CC(C)(C)NC(=O)CN1CCC(CNC(=O)c2cc(F)cc(Cl)c2)CC1 [Compound Z944, reference compound]	–	33% and 33.3 (n=6) %	15.2±3.1 (n=6) minutes	49.7±6%	34.5±15.0%	44.9±17.7%	Inhibition (%) of T-Cav3.2- channel in HEK293 cells ([1]; 0.25 µM, HEK293 cells): 74.5±7.8 (0.25 µM, in HEK293 cells) (n=6) %; IC50 (Na-channel): 0.51 µM; Protective effect on seizures, pentylenetetrazole-induced fatality rat model [2]: 33%
O=C(Nc1nnc(-c2ccc(Cl)s2)o1)c1ccccc1 [Compound 8, N-(5-(5-Chlorothiophen-2-yl)-1,3,4-oxadiazol-2-yl)benzamide]	24.4 ± 9.6%	–	–	−71.8 (n=1) %	−18.7%	−28.6%	–
